Measurements: paper PMC7884954 (International Journal of Nanomedicine, 2021)

Key:
[1] = tested on: SK-OV-3 cells; assay: In vitro cytotoxicity; type: cell-based, human
In short: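 SK-OV-3 cells (IMDM, 10% FCS, non-essential amino acids, 37°C, 7% CO2) were seeded at 10,000/well and left to adhere overnight. They were exposed to a concentration series of free drug (in DMSO) or formulations for 4 h, then switched to fresh medium without irradiation (dark). Next day, MTT (2 mg.mL−1) was added for 4 h, formazan was dissolved in DMSO, and A570 was read. Untreated cells were set as 100%. Three independent experiments; IC50 from non-linear fit.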

[2] = tested on: SK-OV-3 cells; assay: Cellular uptake pathway analysis with chlorpromazine and Filipin-III; type: cell-based, human; conditions: 30 µM chlorpromazine, 15 µM Filipin III, light dose 0.5 Jcm^−2
In short: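 SK-OV-3 cells seeded at 10,000/well, adhered overnight (37 °C, 5% CO2), washed in PBS with Ca2+/Mg2+. Pre-incubated 1 h with chlorpromazine (30 µM) or Filipin III (15 µM), then exposed to test formulations or free drugs in DMSO (photosensitiser 1.5 µM, chemotherapeutic 50 µM) for a total of 4 h. Medium replaced, irradiated 0.50 J.cm−2, MTT after 24 h; un-irradiated dark control.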

[3] = tested on: female albino (BALB/c) mice; assay: In vivo acute toxicity: histopathological examinations; conditions: i.v., after 7 days, H&E stain
In short: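 Female BALB/c mice (30–35 g, 8–10 weeks) were randomised to 6 groups (n=3) and given test formulations i.v. via tail vein as two equal doses on days 1 and 3; the saline group was the control. OECD 425 was followed except for the i.v. route. At day 7 mice were killed by cervical dislocation. Heart, liver, kidney and lungs were saline-washed, sectioned by rotary microtome, H&E-stained and examined by light microscopy.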

[4] = tested on: SK-OV-3 cells; assay: Assessment of reactive oxygen species; type: cell-based, human; conditions: mTHPC 5 µM, THP 50 µM, 4 h, light dose 0.5 J.cm^−2 vs dark
In short: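 SK-OV-3 cells (IMDM, 10% FCS, non-essential amino acids, 37°C, 7% CO2) were seeded at 25,000/well overnight and washed with DPBS pH 7.4 containing Ca2+/Mg2+. They were loaded with 25 µM H2DCFDA for 1 h at 37 °C, washed, then exposed to free drug or formulation for 4 h at 37°C. After medium exchange, cells were irradiated at 652 nm, lysed, and read at λex 485/λem 520 nm.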

[5] = tested on: blood plasma; assay: Activated partial thromboplastin time test
In short: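 Plasma was separated from fresh blood by centrifugation at 5000x g for 5 min. It was mixed with an equal volume of test formulation and aPTT reagent, and coagulation was activated with pre-warmed […] CaCl2. Clotting time (s) was recorded spectrophotometrically on a coagulation analyzer, […]. Triplicates, mean ± S.D.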

[6] = tested on: female albino (BALB/c) mice; assay: In vivo acute toxicity: body visceral index; conditions: i.v., post 7 days
In short: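 Female BALB/c mice (30–35 g, 8–10 weeks; 22 ± 2 °C, 12 h light/dark) were randomised into 6 groups of 3. Free drugs in 0.1% DMSO, formulations or saline were given i.v. via tail vein as two equal doses on days 1 and 3 (mTHPC 0.15 mg.kg−1, THP 5 mg.kg−1 equivalent). On day 7, after cervical dislocation, heart, kidney, liver and lungs were washed in saline and weighed. Organ-to-body weight index was compared with controls; mean ± S.D.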

[7] = Ex vivo hemolysis assay; conditions: human, washed red blood cells (RBC suspension diluted 1:50), pH 7.4
In short: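 Donor blood in EDTA was spun at 500× g for 5 min. RBCs were washed three times in DPBS pH 7.4, then diluted 1:50 in PBS. The suspension was incubated with test formulations in V-bottom plates for 1 h at 37 °C with orbital shaking. After centrifugation, supernatant absorbance was read at 540 nm. Triton X-100 defined 100% hemolysis, with saline as the other control. Triplicates, mean ± S.D.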

[8] = tested on: female albino (BALB/c) mice; assay: In vivo acute toxicity: serum biochemical analysis; conditions: i.v., after 7 days
In short: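 Female BALB/c mice (30–35 g, 8–10 weeks) were used in groups of 3. Free drugs in 0.1% DMSO, formulations or saline were given i.v. via tail vein as two equal doses on days 1 and 3 (mTHPC 0.15 mg.kg−1, THP 5 mg.kg−1 equivalent). On day 7, blood was drawn under anesthesia by thoracic puncture and spun at 1200x g for 10 min. Supernatant was stored at −20 °C and then analysed on a serum biochemistry analyzer.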

[9] = tested on: SK-OV-3 cells; assay: In vitro genotoxicity, alkaline comet assay; type: cell-based, human; conditions: SK-OV-3, 4 h, equitoxic dose, light dose 0.05 Jcm^−2
In short: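 SK-OV-3 cells (100,000/well, six-well plate) adhered overnight, then treated with test formulations for 4 h at 37 °C. After a medium change, cells were irradiated at an equitoxic light dose giving 80% viability and returned for 12 h. Cells were trypsinised, washed twice in PBS, set to 80,000 cells/mL and embedded in 1% low-melting agarose. Slides were ethanol-fixed (70%, 20 min), SYBR Safe-stained and viewed by fluorescence microscopy; 50 comets scored per formulation.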

Row | Compound | Cytotoxicity (reduction in cell viability) ([1]; SK-OV-3, dose of 100 µM, no irradiation) [%] | Cellular uptake mechanism [2] | Histopathology: kidney [3] | Histopathology: liver [3] | Histopathology: lungs [3] | Intracellular ROS production [4] | aPTT coagulation time [5] [s] | Visceral body index: kidney weight vs control group [6] | Visceral body index: liver weight vs control group [6] | hemolysis at 1 h [7] [%] | ALP level vs control group [8] | ALT level vs control group [8] | AST level vs control group [8] | Bilirubin level vs control group [8] | Creatinine level vs control [8] | Total protein level [8] | Uric acid level vs control group [8] | DNA damage class (olive tail moment, comet assay) [9] | Reduction of cell viability (dark toxicity) ([1]; SK-OV-3, without irradiation, highest mTHPC concentration 5 µM) [%]
1 | COc1cccc2c1C(=O)c1c(O)c3c(c(O)c1C2=O)C[C@@](O)(C(=O)CO)C[C@@H]3O[C@H]1C[C@H](N)[C@H](O[C@@H]2CCCCO2)[C@H](C)O1 [THP, [2″R]‐4′‐O‐tetrahydropyranyl‐doxorubicin] | 72.26 ± 5.40 | None of the inhibitors was able to minimize the uptake | signs of necrosis, apoptosis, as well as congestion of the renal tissue | some signs of the apoptotic cells with fibrosis, pyknosis (condensation of nuclei due to apoptosis) and hepatic lesions | small changes in the lung′s histology with the breakage of the lung′s fiber | no significant difference in the ROS levels | 127.7 | slight increase in the organ weight | highest increase | 20 | highest increase | increased | highest level | slightly higher | increased | slight increase | moderately increased | class-II (class-II damage (5–20%; low damage)) | 
2 | Oc1cccc(-c2c3nc(c(-c4cccc(O)c4)c4ccc([nH]4)c(-c4cccc(O)c4)c4nc(c(-c5cccc(O)c5)c5ccc2[nH]5)CC4)C=C3)c1 [mTHPC, 5, 10, 15, 20-tetrakis (3-hydroxyphenyl) chlorin] |  | None of the inhibitors was able to minimize the uptake |  |  |  | increased levels of intracellular ROS | 60.2 | slight increase in the organ weight |  | 14 |  | increased | slightly higher | slightly higher | increased | slight increase |  | class-II (class-II damage (5–20%; low damage)) | 18.51 ± 1.87
